Test results as given in ChEMBL document CHEMBL1142010, “Synthesis and in vitro antitrypanosomal activity of novel Nifurtimox analogues” (2005).

Experiments:
Format in all cases: functional
[1] = test system: Trypanosoma cruzi; assay: Percent of growth inhibition of Trypanosoma cruzi (Y strain) epimastigote forms at compound concentration of 1 mg/mL after incubation for 24 hr
In short: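 Y-strain epimastigotes were grown at 28 °C in LIT medium with 10% heat-inactivated (56°, 30 min) fetal calf serum. Log-phase parasites, started at 2 × 10⁶/mL, were exposed to compound in DMSO (1% final). Growth and viability were read every 24 h by inverted microscopy, absorbance at 580 nm and Neubauer counts, in triplicate. Growth inhibition % is the mean of three experiments.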

[2] = test system: Trypanosoma cruzi; assay: Percent of growth inhibition of Trypanosoma cruzi (Y strain) epimastigote forms at compound concentration of 1 mg/mL after incubation for 48 hr; design: inhibition: dose or concentration left out as unconfirmed
[3] = test system: Trypanosoma cruzi; assay: Percent of growth inhibition of Trypanosoma cruzi (Y strain) epimastigote forms at compound concentration of 1 mg/mL after incubation for 72 hr; design: inhibition: dose or concentration left out as unconfirmed
[4] = test system: Trypanosoma cruzi; assay: Percent of growth inhibition of Trypanosoma cruzi (Y strain) epimastigote forms at compound concentration of 10 mg/mL after incubation for 24 hr; design: inhibition: dose or concentration left out as unconfirmed
[5] = test system: Trypanosoma cruzi; assay: Percent of growth inhibition of Trypanosoma cruzi (Y strain) epimastigote forms at compound concentration of 10 mg/mL after incubation for 48 hr; design: inhibition: dose or concentration left out as unconfirmed
[6] = test system: Trypanosoma cruzi; assay: Percent of growth inhibition of Trypanosoma cruzi (Y strain) epimastigote forms at compound concentration of 10 mg/mL after incubation for 72 hr; design: inhibition: dose or concentration left out as unconfirmed
[7] = test system: Trypanosoma cruzi; assay: Percent of growth inhibition of Trypanosoma cruzi (Y strain) epimastigote forms at compound concentration of 10 mg/mL after incubation for 98 hr; design: inhibition: dose or concentration left out as unconfirmed
[8] = test system: Trypanosoma cruzi; assay: Percent of growth inhibition of Trypanosoma cruzi (Y strain) epimastigote forms at compound concentration of 100 mg/mL after incubation for 24 hr; design: inhibition: dose or concentration left out as unconfirmed

SMILES: CC1CS(=O)(=O)CCN1/N=C/c1ccc([N+](=O)[O-])o1 (stereo not drawn) [NIFURTIMOX]
- inhibition at 1000 µg/mL [1]: 17.4%
- inhibition at 1000 µg/mL [2]: 20%
- inhibition at 1000 µg/mL [3]: 19.6%
- inhibition at 10000 µg/mL [4]: 100%
- inhibition at 10000 µg/mL [5]: 100%
- inhibition at 10000 µg/mL [6]: 100%
- inhibition at 10000 µg/mL [7]: 100%
- inhibition at 100000 µg/mL [8]: 100%

SMILES: C[S+](C)[O-] [DIMETHYL SULFOXIDE]
- inhibition at 1000 µg/mL [1]: 0%
- inhibition [2]: 0%
- inhibition [3]: 0%
- inhibition [4]: 0%
- inhibition [5]: 0%
- inhibition [6]: 0%
- inhibition [7]: 0%
- inhibition [8]: 0%

SMILES: O=C(/C=C/c1ccc([N+](=O)[O-])o1)Nc1nc2c(Cl)cccc2s1
- inhibition at 1000 µg/mL [1]: 26.1%
- inhibition [2]: 22.5%
- inhibition [3]: 23.2%
- inhibition [4]: 21.7%
- inhibition [5]: 42.5%
- inhibition [6]: 50%
- inhibition [7]: 50%
- inhibition [8]: 100%

SMILES: O=C(/C=C/c1ccc([N+](=O)[O-])o1)NCc1ccc2c(c1)OCO2
- inhibition at 1000 µg/mL [1]: 52.2%
- inhibition [2]: 67.5%
- inhibition [3]: 71.4%
- inhibition [4]: 100%
- inhibition [5]: 100%
- inhibition [6]: 100%
- inhibition [7]: 100%
- inhibition [8]: 100%

SMILES: CC(C)CNC(=O)/C=C/c1ccc([N+](=O)[O-])o1
- inhibition at 1000 µg/mL [1]: 47.8%
- inhibition [2]: 65%
- inhibition [3]: 69.6%
- inhibition [4]: 100%
- inhibition [5]: 100%
- inhibition [6]: 100%
- inhibition [7]: 100%
- inhibition [8]: 100%

SMILES: O=C(/C=C/c1ccc([N+](=O)[O-])s1)NCc1ccccc1
- inhibition at 1000 µg/mL [1]: 26.1%
- inhibition [3]: 25%
- inhibition [4]: 30.4%
- inhibition [5]: 47.5%
- inhibition [6]: 53.6%
- inhibition [7]: 55.9%
- inhibition [8]: 100%

SMILES: O=C(/C=C/c1ccc([N+](=O)[O-])o1)NCc1ccc(Cl)cc1
- inhibition at 1000 µg/mL [1]: 39.1%
- inhibition [2]: 60%
- inhibition [3]: 67.8%
- inhibition [4]: 100%
- inhibition [5]: 100%
- inhibition [6]: 100%
- inhibition [8]: 100%

SMILES: O=C(/C=C/c1ccc([N+](=O)[O-])o1)NCc1ccccc1
- inhibition at 1000 µg/mL [1]: 47.8%
- inhibition [2]: 65%
- inhibition [3]: 71.4%
- inhibition [4]: 100%
- inhibition [5]: 100%
- inhibition [6]: 100%
- inhibition [7]: 100%
- inhibition [8]: 100%

SMILES: O=C(/C=C/c1cccs1)NCc1ccccc1
- inhibition at 1000 µg/mL [1]: 17.4%
- inhibition [2]: 15%
- inhibition [3]: 10.7%
- inhibition [4]: 17.4%
- inhibition [5]: 22.5%
- inhibition [6]: 19.6%
- inhibition [7]: 13.2%
- inhibition [8]: 39.1%

SMILES: O=C(/C=C/c1ccco1)NCc1ccccc1
- inhibition at 1000 µg/mL [1]: 8.7%
- inhibition [2]: 5%
- inhibition [3]: 5.36%
- inhibition [4]: 21.7%
- inhibition [5]: 32.5%
- inhibition [6]: 28.6%
- inhibition [7]: 19.1%
- inhibition [8]: 39.1%
